The source made the active and inactive calls. The calls are words filed in the database; no cut-off is given here.
Columns and labels:
BT-474 [1] = test: Disruption of cancer stem cells spheroids derived from human BT474 cells at 7.5 uM after 3 days by microscopic analysis; format: functional, cell-based
Summary of the method: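 Equal numbers of ALDH1-selected BT-474 cancer stem cells were seeded in ultra-low adhesion wells and grown to form spheroids. Spheroids were incubated with or without compound for 3 days. Spheroid integrity was judged by microscopic imaging at ×10.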

MDA-MB-231 [2] = test: Cytotoxicity against human MDA-MB-231 cells assessed as decrease in cell viability after 48 hrs by MTS assay; format: functional
Summary of the method: (§1)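 Cells were seeded at equal numbers and, after 24 h, exposed to compounds (0–30 µM) for 48 h. MTS reagent (20% v/v) was then added for 1–4 h, and OD490 was read. Cell-free medium wells served as blanks. Media were DMEM/F12 + 10% FBS for BT-474; DMEM + 10% FBS for DU-145 and MDA-MB-231; and DMEM + 10% FBS + 2.5% horse serum for MiaPaCa-2. Values are mean ± SD, n=6.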

BT-474 [3] = test: Cytotoxicity against cancer stem cells derived from human BT474 cells assessed as cancer stem cell death at 7.5 uM after 3 days by MTS assay; format: functional
Summary of the method: (§2)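 CSCs were isolated from BT-474 using ALDH1 activity as the stemness marker. They were grown in ultra-low adhesion wells for 4 days to form spheroids. Spheroids were then exposed to compounds (0–20 µM) for 3 days. Viability was read by MTS assay and expressed as % of untreated control.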

MIA PaCa-2 [4] = test: Cytotoxicity against human MIAPaCa2 cells assessed as decrease in cell viability after 48 hrs by MTS assay; format: functional; summary of the method: as §1
BT-474 [5] = test: Cytotoxicity against human BT474 cells assessed as decrease in cell viability after 48 hrs by MTS assay; format: functional; summary of the method: as §1
DU-145 [6] = test: Cytotoxicity against human DU145 cells assessed as decrease in cell viability after 48 hrs by MTS assay; format: functional; summary of the method: as §1
BT-474 [7] = test: Cytotoxicity against cancer stem cells derived from human BT474 cells assessed as cancer stem cell death at 20 uM after 3 days by MTS assay; format: functional; summary of the method: as §2
JIMT-1 [8] = test: Cytotoxicity against human JIMT1 cells assessed as decrease in cell viability up to 8 uM after 48 hrs in presence of pan-caspase inhibitor QVD-OPh by MTS assay; format: functional, cell-based
Summary of the method: (§3)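 DU-145 and JIMT-1 cells (DMEM + 10% FBS) were treated with compounds with or without the pan-caspase inhibitor QVD-OPh (40 µM). Viability was read by MTS: cells were seeded, treated 24 h later for 48 h, given MTS (20% v/v) for 1–4 h, and read at OD490 against cell-free blanks.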

DU-145 [9] = test: Cytotoxicity against human DU145 cells assessed as cell death at 2 to 25 times CC50 after 48 hrs by MTS assay; format: functional
Summary of the method: (§4)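 Equal numbers of cells were plated. After 24 h they were exposed to compounds (0–30 µM) for 48 h, then given MTS reagent (20% v/v) for 1–4 h. OD490 was read against cell-free blank wells; mean ± SD of 6 determinations. Media: BT-474 in DMEM/F12 + 10% FBS; DU-145, JIMT-1 and MDA-MB-231 in DMEM + 10% FBS; MiaPaCa-2 in DMEM + 10% FBS + 2.5% horse serum; PC-3 in F12K + 10% FBS; all with penicillin/streptomycin.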

PC-3 = test: Cytotoxicity against human PC3 cells assessed as cell death at 2 to 25 times CC50 after 48 hrs by MTS assay; format: functional; summary of the method: as §4
MIA PaCa-2 [10] = test: Cytotoxicity against human MIAPaCa2 cells assessed as cell death at 2 to 25 times CC50 after 48 hrs by MTS assay; format: functional; summary of the method: as §4
DU-145 [11] = test: Cytotoxicity against human DU145 cells assessed as decrease in cell viability up to 8 uM after 48 hrs in presence of pan-caspase inhibitor QVD-OPh by MTS assay; format: functional, cell-based; summary of the method: as §3
MDA-MB-231 [12] = test: Cytotoxicity against human MDA-MB-231 cells assessed as cell death at 2 to 25 times CC50 after 48 hrs by MTS assay; format: functional; summary of the method: as §4
BT-474 [13] = test: Cytotoxicity against human BT474 cells assessed as cell death at 2 to 25 times CC50 after 48 hrs by MTS assay; format: functional; summary of the method: as §4
DU-145 [14] = test: Cytotoxicity against human DU145 cells assessed as decrease in cell viability up to 8 uM after 48 hrs in absence of pan-caspase inhibitor QVD-OPh by MTS assay; format: functional, cell-based; summary of the method: as §3
BT-474 [15] = test: Disruption of cancer stem cells spheroids derived from human BT474 cells at 20 uM after 3 days by microscopic analysis; format: functional, cell-based
Summary of the method: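 Cancer stem cells were isolated from BT-474 by ALDH1 activity. Equal numbers were seeded in ultra-low-adhesion wells and grown to spheroids. Spheroids were then incubated with or without compounds for 3 days. Spheroid integrity was assessed by light microscopy (×10). Viability was measured in parallel by MTS.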

JIMT-1 [16] = test: Cytotoxicity against human JIMT1 cells assessed as cell death at 2 to 25 times CC50 after 48 hrs by MTS assay; format: functional; summary of the method: as §4
JIMT-1 [17] = test: Cytotoxicity against human JIMT1 cells assessed as decrease in cell viability up to 8 uM after 48 hrs in absence of pan-caspase inhibitor QVD-OPh by MTS assay; format: functional, cell-based; summary of the method: as §3
DU-145 [18] = test: Induction of membrane lysis in human DU145 cells at 0.01% after 10 mins by EthD-1 staining based fluorescence microscopic analysis

CC[C@@H](C(=O)[C@@H](C)[C@@H](O)[C@H](C)[C@@H]1O[C@@H]([C@@H](CC)C(=O)O)CC[C@@H]1C)[C@H]1O[C@]2(C=C[C@@H](O)[C@]3(CC[C@@](C)([C@H]4CC[C@](O)(CC)[C@H](C)O4)O3)O2)[C@H](C)C[C@@H]1C [SALINOMYCIN]
Activity (BT-474 [1]): inactive | Activity (MDA-MB-231 [2]): Active | Activity (BT-474 [3]): 60% | Activity (MIA PaCa-2 [4]): Active | Activity (BT-474 [5]): Active | Activity (DU-145 [6]): Active | Activity (BT-474 [7]): 87%

CCCCCCCCCCCCCCCCOC[C@H](CO[C@H]1O[C@H](CO)[C@@H](O)[C@H](O)[C@H]1N)OC
CC50 (MDA-MB-231 [2]; MDA-MB-231, 48 h): 6 to 10.5 µM | CC50 (MIA PaCa-2 [4]; MIA PaCa-2, 48 h): 6 to 10.5 µM | CC50 (BT-474 [5]; BT-474, 48 h): 6 to 10.5 µM | CC50 (DU-145 [6]; DU-145, 48 h): 6 to 10.5 µM

COc1cccc2c1C(=O)c1c(O)c3c(c(O)c1C2=O)C[C@@](O)(C(=O)CO)C[C@@H]3O[C@H]1C[C@H](N)[C@H](O)[C@H](C)O1.Cl [DOXORUBICIN HYDROCHLORIDE]
Activity (JIMT-1 [8]): inactive | Activity (DU-145 [9]): <90% | Activity (PC-3): <90% | Activity (BT-474 [3]): 75% | Activity (MIA PaCa-2 [10]): <90% | Activity (DU-145 [11]): inactive | Activity (MDA-MB-231 [12]): <90% | Activity (BT-474 [13]): <90% | Activity (DU-145 [14]): Active | Activity (BT-474 [15]): inactive | Activity (JIMT-1 [16]): <90% | Activity (BT-474 [7]): 72% | Activity (JIMT-1 [17]): Active

CC(C)(C)CC(C)(C)c1ccc(OCCOCCOCCOCCOCCOCCOCCOCCOCCOCCO)cc1
Activity (DU-145 [18]): Active
